Assay in all cases: Sulforhodamine B
One assay relates to MCF7 cell line. Format: cell-based, human. Conditions: for inhibition at 100 µM: Homo sapiens, MCF7, 48 h, read-out: Percentage of cell growth inhibition at [100 μM] MCF7. Put shortly:
(§1)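 Carcinoma lines came from the National Cancer Institute, Cairo, and were grown as monolayers in DMEM with 10% FBS and 1% penicillin–streptomycin. Final DMSO was ≤0.1% (v/v). Cells were treated for 48 h either at a single 100 μM dose (% growth inhibition) or at 0, 6.25, 12.5, 25 and 50 μM. SRB staining was read at 570 nm as % viability. IC50 came from dose–response curve fitting.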

In a further assay the test system is HCT116 cell line. The format is cell-based, human. As to conditions: for inhibition at 100 µM: Homo sapiens, HCT-116, 48 h, read-out: Percentage of cell growth inhibition at [100 μM] HCT116. In a few lines: as §1
The subject of assay [1] is HDF cell line (Human Dermal Fibroblasts). Format: cell-based. As to conditions: 48 h; for inhibition at 100 µM: Homo sapiens, HDF, read-out: Percentage of cell growth inhibition at [100 μM] HDF. In a few lines:
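Normal human dermal fibroblasts came from the National Cancer Institute, Cairo. Final DMSO was ≤0.1% (v/v). Cells were exposed to the test compound at a single 100 μM dose for 48 h. Growth inhibition was measured by the sulforhodamine-B method, with absorbance read at 570 nm and expressed as percentage of cell viability.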

The subject of another assay is HEPG2 cell line. The format is cell-based, human. As to conditions: for inhibition at 100 µM: Homo sapiens, HepG2, 48 h, read-out: Percentage of cell growth inhibition at [100 μM] HEPG2. In a few lines: as §1
Where [2] appears, read: single dose 100 μM, 48 h, SRB, mean ± SD.

SMILES strings stand for the structures.

Turning to `Cc1nc(NN=Cc2ccc(OCC(=O)N3CCN(C(=O)COc4ccc(C=NNc5nc(C)c(N=Nc6ccc(F)cc6)s5)cc4)CC3)cc2)sc1N=Nc1ccc(F)cc1` [Compound 9c, 1,1′-(Piperazine-1,4-diyl)bis(2-(4-(((4-methyl-5-(4-fluorophenylazo)thiazol-2-yl)hydrazono)-methyl)phenoxy)ethanone)], the inhibition at 100 µM is 90.3 ± 1.3% in the assay on MCF7 cell line, 87.2 ± 4.53% in the assay on HCT116 cell line, 67.7 ± 11.5% in assay [1] and 77.2 ± 3.1% in the assay with HEPG2 cell line.
On to `O=C(COc1ccccc1C=NN=c1[nH]c(-c2cc3ccccc3oc2=O)cs1)N1CCN(C(=O)COc2ccccc2C=NN=c2[nH]c(-c3cc4ccccc4oc3=O)cs2)CC1` [Compound 15h, 1,1′-(Piperazine-1,4-diyl)bis(2-(2-(((4-(coumarin-3-yl)thiazol-2(3H)-ylidene)hydrazineylidene)-methyl)phenoxy)ethanone)], for which the inhibition at 100 µM in the assay with MCF7 cell line was found to be 46.7 ± 11.3%; in the assay on HCT116 cell line, 36.4 ± 13.8%; in assay [1] it was 44 ± 51.5%; in the assay on HEPG2 cell line, 70.1 ± 8.68%.
The like results for `O=C(COc1ccc(C=NN=c2sc(-c3ccccc3)nn2-c2ccccc2)cc1)N1CCN(C(=O)COc2ccc(C=NN=c3sc(-c4ccccc4)nn3-c3ccccc3)cc2)CC1` [Compound 13a, 1,1′-(Piperazine-1,4-diyl)bis(2-(4-(((3,5-diphenyl-1,3,4-thiadiazol-2(3H)-ylidene)hydrazono)-methyl)phenoxy)ethanone)] were, in that order, 88.2 ± 1.88%, 78.1 ± 5.78%, 52.5 ± 14.8% and 71.4 ± 4.92%.
The like results for `Cc1nc(NN=Cc2ccccc2OCC(=O)N2CCN(C(=O)COc3ccccc3C=NNc3nc(C)c(N=Nc4ccc([N+](=O)[O-])cc4)s3)CC2)sc1N=Nc1ccc([N+](=O)[O-])cc1` [Compound 9j, 1,1′-(Piperazine-1,4-diyl)bis(2-(2-(((4-methyl-5-(4-nitrophenylazo)thiazol-2-yl)hydrazono)-methyl)phenoxy)ethanone)] were, in that order, 71.4 ± 20.5%, 87.7 ± 4.3%, 12 ± 6.04% and 83.1 ± 7.22%.
`O=C(COc1ccccc1C=NN=c1sc(-c2ccccc2)nn1-c1ccccc1)N1CCN(C(=O)COc2ccccc2C=NN=c2sc(-c3ccccc3)nn2-c2ccccc2)CC1` [Compound 13c, 1,1′-(Piperazine-1,4-diyl)bis(2-(2-(((3,5-diphenyl-1,3,4-thiadiazol-2(3H)-ylidene)hydrazono)-methyl)phenoxy)ethanone)]: the inhibition at 100 µM is 86.2 ± 1.83% with MCF7 cell line, 76.4 ± 5.38% in the assay on HCT116 cell line, 60.8 ± 3.09% in assay [1] and 68.8 ± 12.7% in the assay on HEPG2 cell line.
On to `Cc1nc(NN=Cc2ccccc2OCC(=O)N2CCN(C(=O)COc3ccccc3C=NNc3nc(C)c(N=Nc4ccc(F)cc4)s3)CC2)sc1N=Nc1ccc(F)cc1` [Compound 9g, 1,1′-(Piperazine-1,4-diyl)bis(2-(2-(((4-methyl-5-(4-fluorophenylazo)thiazol-2-yl)hydrazono)-methyl)phenoxy)ethanone)], for which the inhibition at 100 µM came to 88.7 ± 4.11% in the assay with MCF7 cell line, 80.6 ± 7.04% in the assay with HCT116 cell line, 71.1 ± 21.6% in assay [1] and 91.8 ± 3.29% with HEPG2 cell line.
As to `COc1ccc(-c2csc(=NN=Cc3ccc(OCC(=O)N4CCN(C(=O)COc5ccc(C=NN=c6[nH]c(-c7ccc(OC)cc7)cs6)cc5)CC4)cc3)[nH]2)cc1` [Compound 15b, 1,1′-(Piperazine-1,4-diyl)bis(2-(4-(((4-(4-methoxyphenyl)thiazol-2(3H)-ylidene)hydrazineylidene)-methyl)phenoxy)ethanone)], the inhibition at 100 µM in the assay with MCF7 cell line is 50.6 ± 10.2%; in the assay on HCT116 cell line it was 21.8 ± 16.5%; in assay [1], 48 ± 48.5%; in the assay on HEPG2 cell line it was 83.4 ± 9.48%.
The like results for `O=C(COc1ccc(C=NN=c2[nH]c(-c3cc4ccccc4oc3=O)cs2)cc1)N1CCN(C(=O)COc2ccc(C=NN=c3[nH]c(-c4cc5ccccc5oc4=O)cs3)cc2)CC1` [Compound 15e, 1,1′-(Piperazine-1,4-diyl)bis(2-(4-(((4-(coumarin-3-yl)thiazol-2(3H)-ylidene)hydrazineylidene)-methyl)phenoxy)ethanone)] were, in that order, 68.4 ± 7.33%, 73.9 ± 4.08%, 68.1 ± 10.1% and 74.4 ± 4.88%.
The matching figures for `NC(=S)NN=Cc1ccc(OCC(=O)N2CCN(C(=O)COc3ccc(C=NNC(N)=S)cc3)CC2)cc1` [Compound 7a, 1,1′-(Piperazine-1,4-diyl)bis(2-(4-(2-carbamothioylhydrazono)methylphenoxy)ethanone)]: 85.3 ± 5.2%, 86.2 ± 5.33%, 45.1 ± 30.1% and 83.3 ± 7.47%.
On to `COc1cccc2c1C(=O)c1c(O)c3c(c(O)c1C2=O)C[C@@](O)(C(=O)CO)C[C@@H]3O[C@H]1C[C@H](N)[C@H](O)[C@H](C)O1` [DOX, reference compound], for which the half-inhibitory concentration (IC50) was found to be 7.59 ± 1.4 µM in the assay on MCF7 cell line (read-out: IC50 (μM) ± SD MCF7, 48 h treatment, SRB); 7.7 ± 1.5 µM in the assay with HCT116 cell line (read-out: IC50 (μM) ± SD HCT116, 48 h treatment, SRB); 8.42 ± 1.7 µM in the assay with HEPG2 cell line (read-out: IC50 (μM) ± SD HEPG2, 48 h treatment, SRB). Also, the “Percentage of cell growth inhibition at [100 μM] MCF7” value in the assay on MCF7 cell line (setting [2]) was 86.37 ± 1.82%. Moreover, the “Percentage of cell growth inhibition at [100 μM] HCT116” value with HCT116 cell line (setting [2]) worked out at 82.77 ± 2.98%. The “Percentage of cell growth inhibition at [100 μM] HDF” value in assay [1] (single dose 100 μM, SRB, normal cells, mean ± SD) is 30.53 ± 9.75%. The “Percentage of cell growth inhibition at [100 μM] HEPG2” value with HEPG2 cell line (setting [2]) is 89.09 ± 0.63%.
`Cc1ccc(N=Nc2sc(NN=Cc3ccccc3OCC(=O)N3CCN(C(=O)COc4ccccc4C=NNc4nc(C)c(N=Nc5ccc(C)cc5)s4)CC3)nc2C)cc1` [Compound 9f, 1,1′-(Piperazine-1,4-diyl)bis(2-(2-(((4-methyl-5-(4-tolylazo)thiazol-2-yl)hydrazono)methyl)-phenoxy)ethanone)]: the inhibition at 100 µM in the assay on MCF7 cell line turned out to be 85.5 ± 2.11%; with HCT116 cell line it was 85.4 ± 6.41%; in assay [1] it was 78.3 ± 3.64%; in the assay on HEPG2 cell line, 93.5 ± 2.07%.
The matching figures for `O=C(COc1ccc(C=NN=c2[nH]c(-c3ccccc3)cs2)cc1)N1CCN(C(=O)COc2ccc(C=NN=c3[nH]c(-c4ccccc4)cs3)cc2)CC1` [Compound 15a, 1,1′-(Piperazine-1,4-diyl)bis(2-(4-(((4-phenylthiazol-2(3H)-ylidene)hydrazineylidene)methyl)-phenoxy)ethanone)]: 87.3 ± 1.63%, 78.1 ± 6.5%, 50.2 ± 21.5% and 67.9 ± 7.03%.
For `Cc1nc(NN=Cc2ccccc2OCC(=O)N2CCN(C(=O)COc3ccccc3C=NNc3nc(C)c(N=Nc4ccc(Cl)cc4)s3)CC2)sc1N=Nc1ccc(Cl)cc1` [Compound 9h, 1,1′-(Piperazine-1,4-diyl)bis(2-(2-(((4-methyl-5-(4-chlorophenylazo)thiazol-2-yl)hydrazono)-methyl)phenoxy)ethanone)], the inhibition at 100 µM was determined as 81 ± 7.44% in the assay with MCF7 cell line, 77.7 ± 8.59% with HCT116 cell line, 56 ± 23.6% in assay [1] and 84 ± 3.07% with HEPG2 cell line.
The like results for `O=C(COc1ccccc1C=NN=c1sc(-c2ccc(Cl)cc2)nn1-c1ccccc1)N1CCN(C(=O)COc2ccccc2C=NN=c2sc(-c3ccc(Cl)cc3)nn2-c2ccccc2)CC1` [Compound 13d, 1,1′-(Piperazine-1,4-diyl)bis(2-(2-(((5-(4-chlorophenyl)-3-phenyl-1,3,4-thiadiazol-2(3H)-ylidene)-hydrazono)methyl)phenoxy)ethanone)] were, in that order, 86.4 ± 2.56%, 88.9 ± 1.38%, 64 ± 10.8% and 80 ± 3.39%.
The like results for `Cc1nc(NN=Cc2ccc(OCC(=O)N3CCN(C(=O)COc4ccc(C=NNc5nc(C)c(N=Nc6ccc(Cl)cc6)s5)cc4)CC3)cc2)sc1N=Nc1ccc(Cl)cc1` [Compound 9d, 1,1′-(Piperazine-1,4-diyl)bis(2-(4-(((4-methyl-5-(4-chlorophenylazo)thiazol-2-yl)hydrazono)-methyl)phenoxy)ethanone)] were, in that order, 90.5 ± 1.99%, 89.1 ± 2.04%, 57.7 ± 18% and 73.1 ± 5.28%.

In general, inhibition refers to how much of the control response was suppressed. By IC50 is commonly meant the concentration that gives 50% inhibition.

These data come from paper PMC11310838 (RSC Advances, 2024).
